Experimental data of several laboratories.
Lines come from different studies, so protocols differ.
Transmembrane protease serine 6: Transmembrane protease serine 6 (Homo sapiens, UniProt Q8IU80)
Palmitoyl-protein thioesterase 1: Palmitoyl-protein thioesterase 1 (Homo sapiens, UniProt P50897)
EGFR: Epidermal growth factor receptor (EGFR, Homo sapiens, UniProt P00533)

| Structure (SMILES) | target | test | conditions | measurement | value |
| --- | --- | --- | --- | --- | --- |
| CC(C)(C)c1ccc(C[C@H](NC(=O)[C@H](Cc2cscn2)NC(=O)CCc2ccccc2)C(=O)N[C@@H](CCCNC(=N)N)C(=O)c2nc3ccccc3s2)cc1 | Transmembrane protease serine 6 | enzyme activity, inhibitor | 0.1 µM | remaining activity | 98% |
| COc1cc(-c2cncc3c2CN(C)Cc2cc(N4CCNCC4)ccc2-3)cc(OC)c1OC | Wee1-like protein kinase (WEE1, Homo sapiens, UniProt P30291) | enzyme activity, inhibitor | 1 µM | remaining activity | 95% |
| C/C=C\c1ccc(O)c(OC)c1 | Palmitoyl-protein thioesterase 1 | enzyme activity, inhibitor | 312 µM | inhibition | 22.2% |
| Cc1cc([C@@H](C)Nc2ccccc2C(=O)O)c2nc(N3CCC(F)(F)CC3)c(C#N)c(=O)n2c1 | Epidermal growth factor receptor (EGFR, Homo sapiens, UniProt P00533, L858R) | binding, competition with immobilised ligand | 10 µM | remaining binding | 100% |
| N=C(N)NCCC[C@H](NC(=O)[C@H](Cc1ccc(-c2ccccc2)cc1)NC(=O)[C@H](Cc1cscn1)NC(=O)CCc1ccccc1)C(=O)c1nc2ccccc2s1 | Transmembrane protease serine 6 | enzyme activity, inhibitor | 0.1 µM | remaining activity | 35% |
| C=CCc1ccc(O)c(O)c1 | Palmitoyl-protein thioesterase 1 | enzyme activity, inhibitor | 625 µM | inhibition | 15.1% |
| N=C(N)NCCC[C@H](NC(=O)[C@@H]1CCCN1C(=O)[C@H](Cc1cscn1)NC(=O)CCc1ccccc1)C(=O)c1nc2ccccc2s1 | Transmembrane protease serine 6 | enzyme activity, inhibitor | 0.1 µM | remaining activity | 60% |
| COc1ccc2[nH]cc(CCNC(C)=O)c2c1 | Palmitoyl-protein thioesterase 1 | enzyme activity, inhibitor | 125 µM | inhibition | 8.97% |
| Cc1ncc(CNCc2ccco2)c2cc(-c3cc(=O)oc4cc5c(cc34)CCC5)oc12 | EGFR | enzyme activity, inhibitor, ADP detection | 1 µM | inhibition | 0 to 40% |
| CC1([C@H](NC(=O)[C@H](Cc2cscn2)NC(=O)CCc2ccccc2)C(=O)N[C@@H](CCCNC(=N)N)C(=O)c2nc3ccccc3s2)CC1 | Transmembrane protease serine 6 | enzyme activity, inhibitor | 0.1 µM | remaining activity | 36% |
| [H]/N=C(\N/C(=N/[H])Nc1ccc(Cl)cc1)NC(C)C | Palmitoyl-protein thioesterase 1 | enzyme activity, inhibitor | 125 µM | inhibition | -0.79% |
| Cc1ccc2c(-c3cc4c(CN5CCN(Cc6ccccn6)CC5)cnc(C)c4o3)cc(=O)oc2c1 | Epidermal growth factor receptor (EGFR, Homo sapiens, UniProt P00533, C797S/L858R/T790M) | enzyme activity, inhibitor, ADP detection | 1 µM | inhibition | 75% |
| C=CC(=O)N1CCC(COCC(=O)N2CCN(c3nc(-c4cnc(N)nc4C(F)F)nc(N4CCOC[C@@H]4C)n3)CC2)CC1 | Ribosomal protein S6 kinase alpha-2, N-terminal kinase domain (RPS6KA2, Homo sapiens, UniProt Q15349) | binding, competition with immobilised ligand | 1 µM | remaining binding | 100% |
| N=C(N)NCCC[C@H](NC(=O)[C@H](Cc1cccc(I)c1)NC(=O)[C@H](Cc1cscn1)NC(=O)CCc1ccccc1)C(=O)c1nc2ccccc2s1 | Transmembrane protease serine 6 | enzyme activity, inhibitor | 0.1 µM | remaining activity | 92% |
| O=C(O)CCCc1c[nH]c2ccccc12 | Palmitoyl-protein thioesterase 1 | enzyme activity, inhibitor | 125 µM | inhibition | 14% |
| Cc1ncc(CN2CCc3ccccc3C2)c2cc(C(=O)c3ccc4c(c3)OCCO4)oc12 | Epidermal growth factor receptor (EGFR, Homo sapiens, UniProt P00533, L858R/T790M) | enzyme activity, inhibitor, ADP detection | 1 µM | inhibition | 65 to 75% |
| O=C(CCn1c(=O)ccc2ccccc21)N1CCOCC1 | EGFR | enzyme activity, inhibitor | 10 µM | inhibition | 86.8% |
| CC(C)(C)C[C@H](NC(=O)[C@H](Cc1cscn1)NC(=O)CCc1ccccc1)C(=O)N[C@@H](CCCNC(=N)N)C(=O)c1nc2ccccc2s1 | Transmembrane protease serine 6 | enzyme activity, inhibitor | 0.1 µM | remaining activity | 3% |
| C=C1C(=O)O[C@@H]2/C=C(\C)CC/C=C(\C)CC[C@@H]12 | Palmitoyl-protein thioesterase 1 | enzyme activity, inhibitor | 125 µM | inhibition | 6.21% |
| CNc1ncc2c(/C=C/C(=O)N3CCC(OC)CC3)nn(Cc3cccc(C(F)(F)F)c3)c2n1 | Serine/threonine-protein kinase B-raf (BRAF, Homo sapiens, UniProt P15056) | enzyme activity, inhibitor, radiometric | 1 µM | remaining activity | 79% |
| C=C1C(=O)O[C@H]2[C@H]1CC/C(C)=C/CC[C@@]1(C)O[C@@H]21 | Palmitoyl-protein thioesterase 1 | enzyme activity, inhibitor | 125 µM | inhibition | -5.16% |
| N=C(N)NCCC[C@H](NC(=O)[C@H](CCC1CCCCC1)NC(=O)[C@H](Cc1cscn1)NC(=O)CCc1ccccc1)C(=O)c1nc2ccccc2s1 | Transmembrane protease serine 6 | enzyme activity, inhibitor | 0.1 µM | remaining activity | 5% |
| Cc1ncc(CN2CCN(Cc3ccccn3)CC2)c2cc(C(=O)c3ccc4c(c3)OCCO4)oc12 | EGFR | enzyme activity, inhibitor, ADP detection | 1 µM | inhibition | 0 to 40% |
| CC1(C)C=Cc2c(ccc3c2OC[C@@H](c2ccc(O)cc2O)C3)O1 | Neuronal acetylcholine receptor; alpha4/beta2 (Homo sapiens, UniProt P17787+P43681) | ion current, two-electrode voltage clamp | 13 µM, oocytes | inhibition | > 50% |
| Nc1ccc(C(=O)NCC(=O)O)cc1 | Palmitoyl-protein thioesterase 1 | enzyme activity, inhibitor | 125 µM | inhibition | 10.1% |
| N=C(N)NCCC[C@H](NC(=O)[C@@H](NC(=O)[C@H](Cc1cscn1)NC(=O)CCc1ccccc1)c1ccccc1)C(=O)c1nc2ccccc2s1 | Transmembrane protease serine 6 | enzyme activity, inhibitor | 0.1 µM | remaining activity | 6% |
| Cc1ccc2c(-c3cc4c(CNCc5cccnc5)cnc(C)c4o3)cc(=O)oc2c1C | EGFR | enzyme activity, inhibitor, ADP detection | 1 µM | inhibition | 90 to 100% |
